Only some compounds are listed: those with a hit (about 1.9% of all), similar ones and a draw of the others.
Arr AP2 block: blocks beta-arrestin peptide binding to AP2 adaptin. FITC-arrestin peptide / GST-AP2 beads, flow cytometry; AP2 beta2 appendage carries R879A mutation. AID 504490. 0.31% of 340,000 active. inhibition, % at 10 µM;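 active = inhibition above a set limit, near 3 SD of compounds lacking own fluorescence, cut at about 54% in these data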;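 also: plate controls were DMSO wells for no effect and 5 µM unlabelled arrestin peptide for full effect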
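System: GST-AP2 R879A glutathione beads. Medium: PBS with 0.05% Tween 20 and 0.1% BSA. Also added: FITC-arrestin peptide, 50 nM. Incubation: 12 min plus 1 h, RT. Measured by: high-throughput flow cytometry of beads, ex 488, em 535 nm. Evaluation: percent drop in bead-associated FITC signal.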
proCasp3 act: activators of human procaspase-3. 0.11% of 330,000 active. P42574. recombinant procaspase-3 D3A, Ac-DEVD-pNA absorbance 405 nm. activation, % at 8.5 µM;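 active = activation above the mean of all tested compounds plus 3 SD, cut at about 21% in these data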;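 also: 0% = DMSO alone and 100% = DMSO wells spiked with extra 5 µM PC-3 D3A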
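material = Procaspase-3 D3A mutant | probe or stimulus = Ac-DEVD-pNA | compound = single dose, 8.5 µM nominal compound, 0.8% DMSO | timing = 1 h preincubation, 2 h reaction | measured by = 405 nm absorbance of p-nitroaniline, reads at 0 and 120 min | benchmarks = DMSO-only low control, 5 µM PC-3 D3A high control | repeats = singlicate, each compound tested once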
PLC-gamma1 inh: blocks human PLC-gamma1 enzyme activity | purified PLC-gamma1, fluorogenic substrate, fluorescence | inhibition, % at 12.2 µM | 0.84% of 370,000 active | AID 720700; in the data active = inhibition above about 9.5%
Target sequence (P19174 whole entry, looked up): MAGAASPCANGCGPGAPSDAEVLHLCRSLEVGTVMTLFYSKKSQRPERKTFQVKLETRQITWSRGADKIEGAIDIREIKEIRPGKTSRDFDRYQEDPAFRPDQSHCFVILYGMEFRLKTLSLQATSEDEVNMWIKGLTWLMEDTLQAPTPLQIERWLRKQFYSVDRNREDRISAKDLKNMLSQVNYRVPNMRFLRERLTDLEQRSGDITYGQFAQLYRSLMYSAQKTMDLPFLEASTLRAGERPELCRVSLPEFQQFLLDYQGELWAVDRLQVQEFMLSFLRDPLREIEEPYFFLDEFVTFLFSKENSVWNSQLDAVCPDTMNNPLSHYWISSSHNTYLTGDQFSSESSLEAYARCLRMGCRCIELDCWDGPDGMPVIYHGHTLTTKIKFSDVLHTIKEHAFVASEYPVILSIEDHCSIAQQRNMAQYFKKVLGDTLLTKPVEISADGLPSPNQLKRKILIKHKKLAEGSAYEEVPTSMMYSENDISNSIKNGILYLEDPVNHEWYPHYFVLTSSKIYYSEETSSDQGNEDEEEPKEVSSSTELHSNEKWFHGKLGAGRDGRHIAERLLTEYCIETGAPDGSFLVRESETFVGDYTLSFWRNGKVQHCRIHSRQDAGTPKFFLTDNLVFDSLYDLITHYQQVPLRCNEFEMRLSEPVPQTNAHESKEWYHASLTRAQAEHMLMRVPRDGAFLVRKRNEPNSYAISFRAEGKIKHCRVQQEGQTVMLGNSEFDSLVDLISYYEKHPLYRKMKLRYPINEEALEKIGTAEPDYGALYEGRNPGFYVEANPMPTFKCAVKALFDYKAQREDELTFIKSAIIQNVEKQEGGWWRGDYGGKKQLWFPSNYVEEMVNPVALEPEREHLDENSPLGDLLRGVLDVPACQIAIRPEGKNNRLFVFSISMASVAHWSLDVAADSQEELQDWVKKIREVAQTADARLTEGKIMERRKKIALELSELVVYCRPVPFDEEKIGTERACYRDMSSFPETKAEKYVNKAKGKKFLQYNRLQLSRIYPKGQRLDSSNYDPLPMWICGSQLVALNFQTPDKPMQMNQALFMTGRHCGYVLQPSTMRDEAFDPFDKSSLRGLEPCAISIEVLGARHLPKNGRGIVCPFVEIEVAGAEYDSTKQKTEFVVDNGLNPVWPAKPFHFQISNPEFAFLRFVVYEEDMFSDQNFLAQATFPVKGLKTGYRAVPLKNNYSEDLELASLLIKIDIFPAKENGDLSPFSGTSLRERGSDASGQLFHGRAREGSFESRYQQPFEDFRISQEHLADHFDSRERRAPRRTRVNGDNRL
PLCb3 inh: PLC-beta3 (human) inhibition, primary screen | AID 720704 | 0.18% of 370,000 active | inhibition, % at 12.2 µM | Q01970 | Purified PLC-beta3, fluorogenic substrate, fluorescence; in the data active = inhibition above about 11%;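 also: 0% = median of compound wells on plate and 100% = full blocker control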
HGIII-sPLA2 inh: Inhibits HGIII-sPLA2 liposome hydrolysis, primary screen; Q9NZ20; QFRET BODIPY PC-A2 liposome hydrolysis, fluorescence; inhibition, % at 12.2 µM; 0.56% of 370,000 active; AID 743126;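 active = inhibition above mean plus 3 SD of compounds lying within the high and low control bounds, cut at about 19% in these data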;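 also: 0% = median of test compound wells and 100% = no enzyme DMSO wells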
proCasp7 act: activates human procaspase-7, counter-screen for procaspase-3 activators; P55210; recombinant procaspase-7, Ac-DEVD-pNA absorbance 405 nm; D23A/D198A/D206A triple mutant, cannot self-cleave; scale: DMSO 0, 5 µM enzyme 100; activation, % at 8.5 µM; 0.093% of 330,000 active; AID 463210;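 active = percent activation above the screen-wide mean plus 3 SD, cut at about 25% in these data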
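Test system: Procaspase-7 triple mutant (PC-7 D3A). Also added: Ac-DEVD-pNA substrate, 400 µM as added. Schedule: 1 h enzyme–compound preincubation and 2 h substrate reaction, both 25 °C. Signal: p-Nitroaniline absorbance at 405 nm, read at 0 and 120 min. Control set: low DMSO alone, high DMSO plus 5 µM PC-7.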
sPLA2 confirm: human GIII-sPLA2 inhibition, confirmation; shares compounds with HGIII-sPLA2 inh; recombinant hGIII-sPLA2, BODIPY PC-A2 QFRET fluorescence; inhibition, % at 12.2 µM; 34% of 2,000 active; AID 743280;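 active = mean inhibition across triplicates above the hit cutoff set in the earlier primary screen, cut at about 19% in these data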;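 also: 0% = enzyme with DMSO and 100% = DMSO wells lacking enzyme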
BODIPY interf: optically interferes with 535nm fluorescence in sPLA2 counter-screen; shares compounds with HGIII-sPLA2 inh; BODIPY FL product fluorescence interference, QFRET; inhibition, % at 12.2 µM; 8.5% of 2,000 active; AID 743282;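 active = average inhibition above the solvent-only control mean plus 3 SD, cut at about 6% in these data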;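 also: 0% = DMSO with substrate plus product and 100% = DMSO with substrate alone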
Active calls of the source: *; i = inactive; nt = no result given; ! = not confirmed by another sample.

SMILES | Arr AP2 block | proCasp3 act | PLC-gamma1 inh | PLCb3 inh | HGIII-sPLA2 inh | proCasp7 act | sPLA2 confirm | BODIPY interf
S=c1[nH]nc(-c2cc(-c3ccccc3)n[nH]2)n1N=Cc1cccc(OCc2ccccc2)c1 | nt | nt | -7 | -2 | 3 | nt | nt | nt
CCN(CC)c1ccc(NC(=O)c2ccc3c(c2)OCO3)cc1 | 24 | -1 | -2 | 5 | 20* | -8 | 19 | -4
NS(=O)(=O)c1ccc(N2N=C(c3ccc(Br)cc3)CC2c2ccc(F)cc2)cc1 (stereo not given) | -9 | 3 | i | i | -5 | 20 | nt | nt
CC(C)c1onc(C(=O)N(C)Cc2ccccc2)c1[N+](=O)[O-] | 4 | -6 | 4 | 2 | 22* | 8 | -5 | 1
CCOC(=O)c1sc(=S)n(-c2ccc(OC)cc2)c1N | -7 | 1 | 5 | -6 | 25* | 11 | 15 | -1
COc1ccccc1-c1ncn(Cc2cccc(-c3ccccc3)c2)c1-c1ccco1 | nt | nt | -9 | -11 | -8 | nt | nt | nt
Cc1ccc(CN2CCN(/N=C/c3ccc(N(C)C)cc3)CC2)cc1 | 18 | -10 | 4 | -1 | 21* | -4 | 12 | -4
CC1CCCN(C(=S)Nc2ccc3nc4n(c(=O)c3c2)CCCCC4)C1 (stereo not given) | 4 | -3 | -18 | -20 | 27* | -6 | 10 | -10
COC(=O)c1ccc(NC(=S)NC(=O)c2cccnc2)cc1 | -10 | -4 | 0 | -7 | 21* | -7 | 13 | -4
C=CCC[C@H](Cc1ccc(F)cc1)C(=O)OC[C@H](Cc1c[nH]c2ccccc12)NC(=O)[C@@H](CC=C)CC(=O)N[C@@H](CO)Cc1ccccc1 | -2 | 2 | 1 | 4 | -9 | 3 | nt | nt
CCOC(=O)c1ccc(NC(=O)CSc2nnc(-c3cc(-c4ccccc4)n[nH]3)n2N)cc1 | nt | nt | 1 | 0 | 5 | nt | nt | nt
O=S(=O)(/N=C(/Nc1cc(N2CCOCC2)ncn1)c1ccc(F)cc1)c1ccccc1 | -2 | 4 | -3 | 1 | 20*! | -3 | 4 | -6
COc1ccccc1Cn1[nH]nnc1=S | -12 | -6 | 0 | -10 | 22* | -13 | 13 | -2
COc1cc(CNC(=O)c2cc(C(=O)NCc3cc(OC)cc(OC)c3)n(C)n2)cc(OC)c1 | -13 | nt | -2 | 1 | -32 | nt | nt | nt
Cc1cnnc2c1-c1nonc1CC2 | 3 | -2 | 4 | 0 | 5 | 6 | nt | nt
CCC1Cc2[nH]c(=S)[nH]c(=O)c2C(c2ccc(Cl)cc2)O1 (stereo not given) | nt | nt | 9 | -2 | 21* | nt | 0 | -2
CC(C)c1ccc2c(c1)CC[C@H]1[C@](C)(CN)CCC[C@]21C | 7 | nt | 4 | 3 | 21*! | nt | 21* | -28
COc1ccccc1CCn1cnc(-c2ccc(F)cc2)c1C(C)C | nt | nt | 1 | 1 | -4 | nt | nt | nt
COc1ccc(Cn2ccc3ccc(-c4ccc5ccn(C(=O)c6ccccc6OC)c5c4)cc32)cc1 | nt | nt | -80 | -121 | 1 | nt | nt | nt
O=c1c2ccccc2[nH]c(=S)n1Cc1cccnc1 | -18 | 5 | -1 | 4 | 20* | -3 | 11 | -5
COc1ccc(CN(C)C(=O)c2ccc(NC(=O)CC3SC(N4CCCCC4)=NC3=O)cc2)c(OC)c1 (stereo not given) | 8 | nt | 1 | -5 | -6 | nt | nt | nt
O=C(Nc1ccc(Cl)c(Cl)c1)N[C@@H]1CC[C@@H](CCn2cc(C3CCCCC3)nn2)O[C@@H]1CO | nt | nt | 9 | -2 | 7 | nt | nt | nt
O=C(Nc1nc(-c2ccccn2)cs1)c1ccc(-c2ccccc2F)o1 | 1 | -31 | -158 | -200 | 21* | -29 | 24* | 4
O=C(Nc1ccc(C(O)(C(F)(F)F)C(F)(F)F)cc1)c1ccccc1C(F)(F)F | nt | nt | -4 | -1 | -27 | nt | nt | nt
O=C(CCCN1C(=O)/C(=C\c2cccs2)SC1=S)Nc1cccc(C(=O)O)c1 | -11 | 1 | 0 | 1 | 0 | 8 | nt | nt
SMILES | Arr AP2 block | proCasp3 act | PLC-gamma1 inh | PLCb3 inh | HGIII-sPLA2 inh | proCasp7 act | sPLA2 confirm | BODIPY interf
CC(=O)C1=C(O)C(=O)N(C)C1c1ccccc1[N+](=O)[O-] (stereo not given) | -1 | -23 | -31 | -40 | 25* | -19 | -1 | -2
CN(C(=O)COC(=O)c1ccccc1NCc1ccco1)c1c(N)n(Cc2ccccc2)c(=O)[nH]c1=O | 29 | 4 | i | -483 | -9 | -4 | nt | nt
NNC(=O)c1[nH]c2ccc([N+](=O)[O-])cc2c1-c1ccccc1 | 0 | 12 | -1 | -8 | 1 | -5 | nt | nt
CC(C)CNC(=O)/C=C/c1cccs1 | -6 | 2 | 6 | 10 | 22* | 1 | 0 | -2
COC(=O)[C@]12C=CCN1[C@H](c1ccc(Cl)cc1)c1c(c3ccccc3n1S(=O)(=O)c1ccc(C)cc1)C2 | nt | nt | -56 | -70 | 4 | nt | nt | nt
Cc1ccc(S(=O)(=O)N(C)CCCC(=O)Nc2ccccn2)cc1 | -1 | 1 | 1 | -6 | 20* | -2 | -1 | -9
Cc1cccc(C(=O)Oc2cc(C)[nH]c(=O)c2[N+](=O)[O-])c1 | 3 | 2 | 5 | -7 | 9 | 2 | nt | nt
CC1(C)Oc2ccc3ccc(=O)oc3c2C(/C=N/O)C1=O (stereo not given) | 10 | -1 | -12 | -13 | -3 | 0 | nt | nt
Cc1ccc(-c2cc3nc(-c4ccco4)cc(N4CCN(Cc5ccoc5)CC4)n3n2)cc1 | nt | nt | i | i | 0 | nt | nt | nt
O=C(c1ccc(CSc2nc3ccncc3[nH]2)cc1)N1CCCCCC1 | -14 | 7 | 2 | -4 | -19 | 7 | nt | nt
COC(=O)c1sc2ccccc2c1NC(=O)c1ccc(S(=O)(=O)N2CC(C)CC(C)C2)cc1 (stereo not given) | -5 | 1 | 1 | 3 | 4 | -5 | nt | nt
Cc1ccc(OCCCN2C(=O)C(=O)c3cccc(C)c32)cc1 | 3 | 5 | 1 | 2 | 26* | -2 | 26* | -3
COC(=O)c1cc(Cl)ccc1NCC(N)c1ccccc1 (stereo not given) | nt | nt | -381 | -486 | 20* | nt | 9 | -15
CCOc1ccccc1NC(=O)CCCN1C(=S)NC(C)(C)CC1C (stereo not given) | 34 | -11 | 2 | -4 | 22* | 0 | 20* | -9
